Measured values collected from several papers.
Compare with care: the assays were run in different laboratories.
Target: Protein kinase C theta type (PRKCQ, Homo sapiens, UniProt Q04759)

Structure (SMILES) | test | conditions | measurement | result
Nc1ncc(-c2nc(N3CCOCC3)nc(N3CCOCC3)n2)c(C(F)F)n1 | cell-free assay, competition with immobilised ligand | 10 µM | remaining binding | 37%
Cn1cncc1[C@@](O)(COc1ccc(C#N)cc1-c1ccc(OC(F)(F)F)cc1)c1ccc(C#N)cc1 | cell-free assay, competition with immobilised ligand | 1 µM | remaining binding | 100%
COc1ncccc1-c1cnn2ccc(N3CCN(C(=O)OC(C)C)CC3)nc12 | binding, competition with immobilised ligand | 1 µM | remaining binding | 100%
Cc1nn(C)cc1-c1nc2c(N3CCN(Cc4ccc(Cl)cc4)CC3)c(Cl)cnc2[nH]1 | binding, competition with immobilised ligand | 1 µM | remaining binding | 100%
CC(C)(C)c1cc(C=C(C#N)C#N)cc(Br)c1O | enzyme activity, inhibitor | 0.5 µM | remaining activity | 98%
Cn1cc(-c2cccc(N3CCc4c(sc5c4CC(C)(C)C5)C3=O)c2CO)cc(Nc2ccncn2)c1=O | enzyme activity, inhibitor | 1 µM | inhibition | -5%
C#Cc1n[nH]c2c(-c3cn(C(C)c4ccccn4)c(=O)[nH]c3=O)cc(F)cc12 (stereo not shown) | enzyme activity, inhibitor | 1 µM | inhibition | 1.2%
N#CC1(c2ccccn2)CCN(Cc2cc(C(=O)O)c(=O)n3ccccc23)CC1 | cell-free assay, competition with immobilised ligand | 1 µM | remaining binding | 96%
O=c1[nH]c2ccccc2n1C1CCN(Cc2ccc(-c3[nH]c4cc5ncnc5cc4nc3-c3ccccc3)cc2)CC1 | cell-free assay | 0.5 µM | remaining signal | 96.4%
Cn1cc(-c2cc(F)cc(N3CCn4c(cc5c4CCCC5)C3=O)c2CO)cc(Nc2ccc(N3CCN(C4COC4)CC3)cn2)c1=O | enzyme activity, inhibitor | 0.1 µM | inhibition | 0%
